Where “and” joins values, the source holds several entries; their conditions need not be identical. Equal values may be shown once.
How the values were obtained:
HEK-293T = assay: Multiplex assay against HEK293T; format: toxicity, cell-based; details: human
Procedure, shortened: (§1)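 Imaging took place on a CQ1 microscope at 37°C and 5% CO2 once compound had been added to live cells stained at seeding with Hoechst33342, BioTracker Green Microtubule Cytoskeleton Dye, MitoTracker Red and Annexin V Alexa Fluor 680. CellPathfinder machine-learning gating classed cells as Hoechst high-intensity objects or normal cells, classed normal cells as having healthy, pyknosed or fragmented nuclei, and classed pyknosed cells as mitotic or apoptotic. Tubulin, mitochondrial-mass and membrane-permeability phenotypes are per cents of the healthy-nucleus cells.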

U2OS = assay: Multiplex assay against U2OS; format: toxicity, cell-based; details: human; procedure, shortened: as §1
[1] = 24 h, 10 µM, compound concentration 10 uM
[2] = 48 h, 1 µM, compound concentration 1 uM
[3] = 48 h, 10 µM, compound concentration 10 uM
[4] = 12 h, 1 µM, compound concentration 1 uM
[5] = 12 h, 10 µM, compound concentration 10 uM
[6] = 24 h, 1 µM, compound concentration 1 uM

SMILES: Cc1cc(-c2ccc3c(c2)CC[C@H]3N2CC3(CCN(C(=O)Cc4cn5cc(C)sc5n4)CC3)C2)ncn1 [PF-5190457]
- Population Healthy Nuclei (%) (HEK-293T; [1]): 75% and 81%
- Population Hoechst High Intensity Objects (%) (HEK-293T; [1]): 5% and 6%
- Population Membrane Permeable-Phenotype (%) (HEK-293T; [1]): 1% and 0%
- Population Mitochondria Different-Phenotype (%) (HEK-293T; [1]): 28% and 51%
- Population Mitotic Cells (%) (HEK-293T; [1]): 74% and 63%
- Population Normal (%) (HEK-293T; [1]): 94% and 93%
- Population Pyknosed Nuclei (%) (HEK-293T; [1]): 14% and 13%
- Population Tubulin-Different-Phenotype (%) (HEK-293T; [1]): 30% and 23%
- Total Cell Count (HEK-293T; [1]): 638 and 425
- Population Apoptotic (%) (HEK-293T; [2]): 25% and 39%
- Population Fragmented Nuclei (%) (HEK-293T; [2]): 14% and 12%
- Population Healthy Nuclei (%) (HEK-293T; [2]): 79% and 80%
- Population Hoechst High Intensity Objects (%) (HEK-293T; [2]): 1% and 3%
- Population Membrane Permeable-Phenotype (%) (HEK-293T; [2]): 1%
- Population Mitochondria Different-Phenotype (%) (HEK-293T; [2]): 18% and 21%
- Population Mitotic Cells (%) (HEK-293T; [2]): 74% and 60%
- Population Normal (%) (HEK-293T; [2]): 98% and 96%
- Population Pyknosed Nuclei (%) (HEK-293T; [2]): 5% and 6%
- Population Tubulin-Different-Phenotype (%) (HEK-293T; [2]): 9% and 10%
- Total Cell Count (HEK-293T; [2]): 873 and 531
- Population Apoptotic (%) (HEK-293T; [3]): 24% and 46%
- Population Fragmented Nuclei (%) (HEK-293T; [3]): 14% and 13%
- Population Healthy Nuclei (%) (HEK-293T; [3]): 77% and 78%
- Population Hoechst High Intensity Objects (%) (HEK-293T; [3]): 2% and 4%
- Population Membrane Permeable-Phenotype (%) (HEK-293T; [3]): 0%
- Population Mitochondria Different-Phenotype (%) (HEK-293T; [3]): 27% and 32%
- Population Mitotic Cells (%) (HEK-293T; [3]): 76% and 53%
- Population Normal (%) (HEK-293T; [3]): 97% and 95%
- Population Pyknosed Nuclei (%) (HEK-293T; [3]): 8%
- Population Tubulin-Different-Phenotype (%) (HEK-293T; [3]): 20%
- Total Cell Count (HEK-293T; [3]): 927 and 520
- Population Apoptotic (%) (U2OS; [4]): 82% and 63%
- Population Fragmented Nuclei (%) (U2OS; [4]): 24% and 21%
- Population Healthy Nuclei (%) (U2OS; [4]): 65% and 66%
- Population Hoechst High Intensity Objects (%) (U2OS; [4]): 1% and 0%
- Population Membrane Permeable-Phenotype (%) (U2OS; [4]): 7% and 4%
- Population Mitochondria Different-Phenotype (%) (U2OS; [4]): 3%
- Population Mitotic Cells (%) (U2OS; [4]): 17% and 36%
- Population Normal (%) (U2OS; [4]): 98% and 100%
- Population Pyknosed Nuclei (%) (U2OS; [4]): 9% and 11%
- Population Tubulin-Different-Phenotype (%) (U2OS; [4]): 4% and 3%
- Total Cell Count (U2OS; [4]): 239 and 93
- Population Apoptotic (%) (U2OS; [5]): 61% and 71%
- Population Fragmented Nuclei (%) (U2OS; [5]): 18% and 14%
- Population Healthy Nuclei (%) (U2OS; [5]): 66% and 74%
- Population Hoechst High Intensity Objects (%) (U2OS; [5]): 2% and 1%
- Population Membrane Permeable-Phenotype (%) (U2OS; [5]): 7% and 8%
- Population Mitochondria Different-Phenotype (%) (U2OS; [5]): 5% and 10%
- Population Mitotic Cells (%) (U2OS; [5]): 38% and 28%
- Population Normal (%) (U2OS; [5]): 97% and 98%
- Population Pyknosed Nuclei (%) (U2OS; [5]): 14% and 11%
- Population Tubulin-Different-Phenotype (%) (U2OS; [5]): 5% and 6%
- Total Cell Count (U2OS; [5]): 238 and 126
- Population Apoptotic (%) (U2OS; [6]): 69% and 33%
- Population Fragmented Nuclei (%) (U2OS; [6]): 25% and 21%
- Population Healthy Nuclei (%) (U2OS; [6]): 66% and 76%
- Population Hoechst High Intensity Objects (%) (U2OS; [6]): 1% and 0%
- Population Membrane Permeable-Phenotype (%) (U2OS; [6]): 8% and 6%
- Population Mitochondria Different-Phenotype (%) (U2OS; [6]): 3% and 1%
- Population Mitotic Cells (%) (U2OS; [6]): 30% and 66%
- Population Normal (%) (U2OS; [6]): 98% and 99%
- Population Pyknosed Nuclei (%) (U2OS; [6]): 8% and 2%
- Population Tubulin-Different-Phenotype (%) (U2OS; [6]): 5% and 2%
- Total Cell Count (U2OS; [6]): 282 and 126
- Population Apoptotic (%) (U2OS; [1]): 67% and 84%
- Population Fragmented Nuclei (%) (U2OS; [1]): 18%
- Population Healthy Nuclei (%) (U2OS; [1]): 72% and 69%
- Population Hoechst High Intensity Objects (%) (U2OS; [1]): 2% and 1%
- Population Membrane Permeable-Phenotype (%) (U2OS; [1]): 3% and 11%
- Population Mitochondria Different-Phenotype (%) (U2OS; [1]): 0% and 8%
- Population Mitotic Cells (%) (U2OS; [1]): 32% and 15%
- Population Normal (%) (U2OS; [1]): 97% and 98%
- Population Pyknosed Nuclei (%) (U2OS; [1]): 9% and 12%
- Population Tubulin-Different-Phenotype (%) (U2OS; [1]): 1% and 4%
- Total Cell Count (U2OS; [1]): 295 and 154
- Population Apoptotic (%) (U2OS; [2]): 84% and 66%
- Population Fragmented Nuclei (%) (U2OS; [2]): 20% and 16%
- Population Healthy Nuclei (%) (U2OS; [2]): 71% and 78%
- Population Hoechst High Intensity Objects (%) (U2OS; [2]): 0% and 2%
- Population Membrane Permeable-Phenotype (%) (U2OS; [2]): 7% and 4%
- Population Mitochondria Different-Phenotype (%) (U2OS; [2]): 4% and 2%
- Population Mitotic Cells (%) (U2OS; [2]): 15% and 33%
- Population Normal (%) (U2OS; [2]): 99% and 97%
- Population Pyknosed Nuclei (%) (U2OS; [2]): 8% and 5%
- Population Tubulin-Different-Phenotype (%) (U2OS; [2]): 4% and 2%
- Total Cell Count (U2OS; [2]): 402 and 184
- Population Apoptotic (%) (U2OS; [3]): 74% and 76%
- Population Fragmented Nuclei (%) (U2OS; [3]): 16% and 18%
- Population Healthy Nuclei (%) (U2OS; [3]): 71%
- Population Hoechst High Intensity Objects (%) (U2OS; [3]): 3%
- Population Membrane Permeable-Phenotype (%) (U2OS; [3]): 5% and 11%
- Population Mitochondria Different-Phenotype (%) (U2OS; [3]): 2% and 6%
- Population Mitotic Cells (%) (U2OS; [3]): 25% and 23%
- Population Normal (%) (U2OS; [3]): 96%
- Population Pyknosed Nuclei (%) (U2OS; [3]): 12% and 10%
- Population Tubulin-Different-Phenotype (%) (U2OS; [3]): 3% and 4%
- Total Cell Count (U2OS; [3]): 389 and 217

— ChEMBL document CHEMBL5724801, “EUbOPEN Chemogenomics Library - Multiplex” (2024)
